Measured values as given in ChEMBL document CHEMBL4350954, “Identification of Thienopyrimidine Scaffold as an Inhibitor of the ABC Transport Protein ABCC1 (MRP1) and Related Transporters Using a Combined Virtual Screening Approach” (J Med Chem, 2019).
pIC50: −log10 of the molar value.

What follows are molecules tested against T1, Multidrug resistance-associated protein 1 (Homo sapiens, UniProt P33527) (assay: Inhibition of MRP1 in human COR-L23/R cells assessed reduction in tritiated daunomycin efflux incubated for 2 hrs by radioactivity-based assay). Conditions: not given.
T1 sequence (P33527 whole entry): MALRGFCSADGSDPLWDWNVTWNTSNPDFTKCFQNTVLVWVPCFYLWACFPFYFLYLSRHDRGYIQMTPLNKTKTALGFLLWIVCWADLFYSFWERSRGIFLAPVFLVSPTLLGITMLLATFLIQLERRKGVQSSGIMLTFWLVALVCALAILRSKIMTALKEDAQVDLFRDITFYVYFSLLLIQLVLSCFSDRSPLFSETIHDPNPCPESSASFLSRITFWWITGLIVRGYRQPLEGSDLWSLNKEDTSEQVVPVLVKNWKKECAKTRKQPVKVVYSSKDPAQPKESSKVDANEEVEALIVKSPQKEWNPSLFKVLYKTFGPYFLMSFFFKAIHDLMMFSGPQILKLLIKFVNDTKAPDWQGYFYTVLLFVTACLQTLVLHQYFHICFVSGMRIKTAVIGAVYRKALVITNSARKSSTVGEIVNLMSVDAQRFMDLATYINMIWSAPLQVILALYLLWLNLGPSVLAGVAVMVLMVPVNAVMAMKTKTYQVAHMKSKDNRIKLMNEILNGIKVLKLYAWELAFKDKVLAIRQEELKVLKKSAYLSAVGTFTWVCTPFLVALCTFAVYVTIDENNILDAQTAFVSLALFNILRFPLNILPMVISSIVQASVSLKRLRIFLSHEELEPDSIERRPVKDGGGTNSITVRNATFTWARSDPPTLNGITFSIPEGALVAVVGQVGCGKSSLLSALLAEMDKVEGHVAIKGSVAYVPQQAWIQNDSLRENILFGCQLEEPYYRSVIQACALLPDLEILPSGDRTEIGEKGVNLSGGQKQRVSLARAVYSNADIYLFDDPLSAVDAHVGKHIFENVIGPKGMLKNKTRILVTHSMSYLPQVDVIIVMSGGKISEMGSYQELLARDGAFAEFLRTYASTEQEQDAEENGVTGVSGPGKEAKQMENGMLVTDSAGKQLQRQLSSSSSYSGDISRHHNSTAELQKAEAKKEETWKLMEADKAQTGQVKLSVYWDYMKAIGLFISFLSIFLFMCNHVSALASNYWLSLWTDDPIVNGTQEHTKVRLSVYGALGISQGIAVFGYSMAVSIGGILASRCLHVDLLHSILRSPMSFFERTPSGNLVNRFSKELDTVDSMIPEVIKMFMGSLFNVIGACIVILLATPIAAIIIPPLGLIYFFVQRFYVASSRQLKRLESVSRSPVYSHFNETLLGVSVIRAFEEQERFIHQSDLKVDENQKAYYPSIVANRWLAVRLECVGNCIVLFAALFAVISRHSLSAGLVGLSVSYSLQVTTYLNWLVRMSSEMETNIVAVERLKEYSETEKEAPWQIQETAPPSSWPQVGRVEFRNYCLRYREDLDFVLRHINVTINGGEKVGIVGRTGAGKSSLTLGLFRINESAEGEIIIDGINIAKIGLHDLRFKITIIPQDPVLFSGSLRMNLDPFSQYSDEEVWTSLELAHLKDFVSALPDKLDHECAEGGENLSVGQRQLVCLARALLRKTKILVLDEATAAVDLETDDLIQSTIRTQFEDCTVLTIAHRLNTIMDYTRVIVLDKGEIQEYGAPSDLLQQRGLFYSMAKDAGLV
Format: cell-based
With CCOC(=O)Cn1c2cccc(C(N)=O)c2c2ncnc(N3CCN(CCc4ccc(F)c(F)c4)CC3)c21 the pIC50 was 6.91.

These molecules were tested against ABCC1 (MRP1) (Homo sapiens, UniProt P33527) (assay: Inhibition of ABCC1 in human H69AR cells at 10 uM preincubated for 30 mins followed by calcein-AM addition measured at 60 secs time interval by fluorescence assay relative to control). Conditions: probe calcein-AM.
Chain of ABCC1 (MRP1) (P33527 whole entry): as above
Format: cell-based
In short: (§1)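 Calcein AM accumulation assay in H69AR small-cell lung cancer cells, which express only ABCC1. Inhibited efflux lets calcein AM build up intracellularly, where esterases cleave it to fluorescent calcein. The screen used 10 µM, scaled to a standard ABCC1 inhibitor at 10 µM as 100%. Hits reaching ≥20% inhibition (+SEM) went on to IC50 curves, constrained to that 100% maximum. Values are means of ≥3 independent experiments in duplicate ± SEM.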
Cc1nc2cc(NC(=O)C3CCCN(c4cc(-n5cccn5)ncn4)C3)ccc2s1 (stereo not drawn) was tested, and the inhibition at 1 min, 10 µM was at least 20%. Molecule O=C(c1cc(-c2cccnc2)nc2ccccc12)N1CCN(Cc2cccs2)CC1 has an inhibition at 1 min, 10 µM of at least 20%. C[C@@]1(C(=O)Nc2ccc(F)nc2)CCCN1c1nc(Nc2cc(C3CC3)n[nH]2)c2cccn2n1 [BMS-754807] was tested, and the inhibition at 1 min, 10 µM was at least 20%.

Each molecule was assayed against T1, Multidrug resistance-associated protein 1 (assay: Inhibition of ABCC1 in human H69AR cells preincubated for 30 mins followed by calcein-AM addition measured at 60 secs time interval by fluorescence assay). Conditions: not given.
Format: cell-based
In short: as §1
Cc1nc2cc(NC(=O)C3CCCN(c4cc(-n5cccn5)ncn4)C3)ccc2s1 (stereo not drawn) was tested, and the pIC50 was 4.64. For O=C(c1cc(-c2cccnc2)nc2ccccc12)N1CCN(Cc2cccs2)CC1, the pIC50 was 4.41. Work on C[C@@]1(C(=O)Nc2ccc(F)nc2)CCCN1c1nc(Nc2cc(C3CC3)n[nH]2)c2cccn2n1 [BMS-754807] yielded a pIC50 of 4.44.

What follows are molecules tested against ABCB1 (P-gp) (Homo sapiens, UniProt P08183) (assay: Inhibition of ABCB1 in human A2780/ADR cells at 10 uM preincubated for 30 mins followed by calcein AM addition and measured at 60 secs time interval by fluorescence assay relative to cyclosporine A). Conditions: probe calcein AM.
Chain of ABCB1 (P-gp) (P08183 whole entry): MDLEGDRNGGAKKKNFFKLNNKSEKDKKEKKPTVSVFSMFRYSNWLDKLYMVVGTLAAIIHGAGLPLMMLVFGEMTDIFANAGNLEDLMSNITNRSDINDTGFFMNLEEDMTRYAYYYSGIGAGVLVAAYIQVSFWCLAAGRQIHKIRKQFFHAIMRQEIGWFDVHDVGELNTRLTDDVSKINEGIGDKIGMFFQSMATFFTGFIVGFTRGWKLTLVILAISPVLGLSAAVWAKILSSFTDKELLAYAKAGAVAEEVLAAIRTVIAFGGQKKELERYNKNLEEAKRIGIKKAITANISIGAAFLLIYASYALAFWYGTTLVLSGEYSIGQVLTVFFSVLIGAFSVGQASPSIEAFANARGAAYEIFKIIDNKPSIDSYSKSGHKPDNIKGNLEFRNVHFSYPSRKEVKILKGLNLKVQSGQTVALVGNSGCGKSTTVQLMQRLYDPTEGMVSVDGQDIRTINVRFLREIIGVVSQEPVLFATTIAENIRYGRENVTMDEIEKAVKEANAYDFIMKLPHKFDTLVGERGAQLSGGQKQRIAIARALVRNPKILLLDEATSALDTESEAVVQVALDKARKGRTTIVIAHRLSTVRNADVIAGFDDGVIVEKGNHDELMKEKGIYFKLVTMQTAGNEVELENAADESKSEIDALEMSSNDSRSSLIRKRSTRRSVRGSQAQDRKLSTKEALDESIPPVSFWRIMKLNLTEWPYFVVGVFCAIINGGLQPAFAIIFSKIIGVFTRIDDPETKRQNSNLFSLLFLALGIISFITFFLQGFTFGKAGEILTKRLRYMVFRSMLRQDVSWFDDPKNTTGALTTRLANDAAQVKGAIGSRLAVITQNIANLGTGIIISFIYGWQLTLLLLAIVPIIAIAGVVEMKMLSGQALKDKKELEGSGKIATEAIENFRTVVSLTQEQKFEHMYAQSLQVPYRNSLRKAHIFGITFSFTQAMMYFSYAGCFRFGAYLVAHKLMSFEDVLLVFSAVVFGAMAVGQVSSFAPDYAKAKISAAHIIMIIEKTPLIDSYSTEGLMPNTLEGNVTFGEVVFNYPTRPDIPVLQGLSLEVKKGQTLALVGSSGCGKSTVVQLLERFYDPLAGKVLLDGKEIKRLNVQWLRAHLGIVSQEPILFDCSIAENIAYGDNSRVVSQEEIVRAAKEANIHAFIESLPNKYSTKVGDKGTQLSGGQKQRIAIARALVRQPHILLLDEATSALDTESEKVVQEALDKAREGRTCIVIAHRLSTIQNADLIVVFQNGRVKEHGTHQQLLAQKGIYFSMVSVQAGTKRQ
Format: cell-based
CCCc1cc(N2CCN(CCOc3cccc4ccccc34)CC2)n2nc3nc(C)cc(C)c3c2n1 gave an inhibition at 1 min, 10 µM of at least 20%. Cc1cc(C)c2c(n1)sc1c(N3CCN(Cc4ccccc4Cl)CC3)ncnc12 showed an inhibition at 1 min, 10 µM of at least 20%. Cc1nc2cc(NC(=O)C3CCCN(c4cc(-n5cccn5)ncn4)C3)ccc2s1 (stereo not drawn) showed an inhibition at 1 min, 10 µM of at least 20%. In the case of Cc1ccccc1-n1c(SCC(=O)N2CCN(Cc3ccccc3)CC2)nnc1-c1cccnc1, the inhibition at 1 min, 10 µM was at least 20%. Cc1ccccc1-n1nnnc1SCC(=O)N1CCN(Cc2ccccc2)CC1 gave an inhibition at 1 min, 10 µM of at least 20%. Molecule O=C(CSc1nnc(-c2ccc(F)cc2)o1)N1CCN(Cc2ccc3c(c2)CCO3)CC1 has an inhibition at 1 min, 10 µM of at least 20%. Fc1ccccc1N1CCN(Cc2csc(-c3ccc4c(c3)OCO4)n2)CC1 gave an inhibition at 1 min, 10 µM of at least 20%. O=C(c1cc(-c2cccnc2)nc2ccccc12)N1CCN(Cc2cccs2)CC1 was tested, and the inhibition at 1 min, 10 µM was at least 20%. For C[C@@]1(C(=O)Nc2ccc(F)nc2)CCCN1c1nc(Nc2cc(C3CC3)n[nH]2)c2cccn2n1 [BMS-754807], the inhibition at 1 min, 10 µM was at least 20%.

What follows are molecules tested against ATP-dependent translocase ABCB1 (Homo sapiens, UniProt P08183) (assay: Inhibition of ABCB1 in human A2780/ADR cells preincubated for 30 mins followed by calcein AM addition and measured at 60 secs time interval by fluorescence assay). Conditions: not given.
Chain of ATP-dependent translocase ABCB1 (P08183 whole entry): as above
Format: cell-based
Work on CCCc1cc(N2CCN(CCOc3cccc4ccccc34)CC2)n2nc3nc(C)cc(C)c3c2n1 yielded a pIC50 of 4.84. With Cc1cc(C)c2c(n1)sc1c(N3CCN(Cc4ccccc4Cl)CC3)ncnc12 the pIC50 was 5.55. Work on Cc1nc2cc(NC(=O)C3CCCN(c4cc(-n5cccn5)ncn4)C3)ccc2s1 (stereo not drawn) yielded a pIC50 of 5.32. Cc1ccccc1-n1c(SCC(=O)N2CCN(Cc3ccccc3)CC2)nnc1-c1cccnc1 gave a pIC50 of 4.81. Work on Cc1ccccc1-n1nnnc1SCC(=O)N1CCN(Cc2ccccc2)CC1 yielded a pIC50 of 4.58. O=C(CSc1nnc(-c2ccc(F)cc2)o1)N1CCN(Cc2ccc3c(c2)CCO3)CC1 was tested, and the pIC50 was 4.51. Fc1ccccc1N1CCN(Cc2csc(-c3ccc4c(c3)OCO4)n2)CC1 was tested, and the pIC50 was 4.81. In the case of O=C(c1cc(-c2cccnc2)nc2ccccc12)N1CCN(Cc2cccs2)CC1, the pIC50 was 4.56. In the case of C[C@@]1(C(=O)Nc2ccc(F)nc2)CCCN1c1nc(Nc2cc(C3CC3)n[nH]2)c2cccn2n1 [BMS-754807], the pIC50 was 4.75.

The molecules below were run against T2, ABCG2 (BCRP) (Homo sapiens, UniProt Q9UNQ0) (assay: Inhibition of ABCG2 (unknown origin) expressed in MDCK2 cells co-expressing BCRP (unknown origin) assessed as effect on pheophorbide A accumulation at 10 uM pre-incubated for 20 mins followed by pheophorbide A addition and measured after 120 mins by flow cytometric analysis relative to Ko143). Conditions: probe pheophorbide A.
T2 sequence (Q9UNQ0 whole entry): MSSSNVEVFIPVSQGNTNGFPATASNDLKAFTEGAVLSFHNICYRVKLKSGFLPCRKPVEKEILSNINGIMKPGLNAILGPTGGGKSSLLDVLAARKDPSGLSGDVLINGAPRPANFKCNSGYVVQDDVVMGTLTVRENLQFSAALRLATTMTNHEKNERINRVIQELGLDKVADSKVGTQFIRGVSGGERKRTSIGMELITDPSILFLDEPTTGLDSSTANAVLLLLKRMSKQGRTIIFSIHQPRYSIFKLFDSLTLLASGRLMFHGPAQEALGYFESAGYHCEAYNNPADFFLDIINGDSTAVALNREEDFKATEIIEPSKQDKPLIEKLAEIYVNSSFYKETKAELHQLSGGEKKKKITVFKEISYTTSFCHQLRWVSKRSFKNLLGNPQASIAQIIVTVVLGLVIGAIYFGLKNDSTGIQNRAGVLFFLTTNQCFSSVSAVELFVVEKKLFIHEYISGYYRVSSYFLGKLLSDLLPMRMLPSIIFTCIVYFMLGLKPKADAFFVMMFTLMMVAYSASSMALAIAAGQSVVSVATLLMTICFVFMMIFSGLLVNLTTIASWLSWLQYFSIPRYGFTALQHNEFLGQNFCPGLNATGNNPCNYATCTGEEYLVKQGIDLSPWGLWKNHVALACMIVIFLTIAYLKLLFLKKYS
Format: cell-based
In short: (§2)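 Pheophorbide A accumulation assay in ABCG2-transfected MDCK II BCRP cells. Ko143 at 10 µM set 100% and no compound set 0%. Screening was at 10 µM; compounds reaching >20% (+SEM) got IC50 curves constrained to the Ko143 maximum at 10 µM. Values are reported as mean ± SEM.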
For CCCc1cc(N2CCN(CCOc3cccc4ccccc34)CC2)n2nc3nc(C)cc(C)c3c2n1, the inhibition at 2 h, 10 µM was at least 20%. Molecule Cc1cc(C)c2c(n1)sc1c(N3CCN(Cc4ccccc4Cl)CC3)ncnc12 has an inhibition at 2 h, 10 µM of at least 20%. In the case of Cc1nc2cc(NC(=O)C3CCCN(c4cc(-n5cccn5)ncn4)C3)ccc2s1 (stereo not drawn), the inhibition at 2 h, 10 µM was at least 20%. With O=C(c1ccc2c(c1)OCCO2)C1CCN(C(=O)c2ccc(-n3cccn3)cc2)CC1 the inhibition at 2 h, 10 µM was at least 20%. Molecule O=C(CSc1nnc(-c2ccc(F)cc2)o1)N1CCN(Cc2ccc3c(c2)CCO3)CC1 has an inhibition at 2 h, 10 µM of at least 20%. Fc1ccccc1N1CCN(Cc2csc(-c3ccc4c(c3)OCO4)n2)CC1 showed an inhibition at 2 h, 10 µM of at least 20%. Work on O=C(c1cc(-c2cccnc2)nc2ccccc12)N1CCN(Cc2cccs2)CC1 yielded an inhibition at 2 h, 10 µM of at least 20%. In the case of C[C@@]1(C(=O)Nc2ccc(F)nc2)CCCN1c1nc(Nc2cc(C3CC3)n[nH]2)c2cccn2n1 [BMS-754807], the inhibition at 2 h, 10 µM was at least 20%. In the case of N#Cc1ccc(CN2CCN(C(=O)c3cn(Cc4ccccc4)nc3-c3cccnc3)CC2)cc1, the inhibition at 2 h, 10 µM was at least 20%.

These molecules were tested against T3, Broad substrate specificity ATP-binding cassette transporter ABCG2 (Homo sapiens, UniProt Q9UNQ0) (assay: Inhibition of ABCG2 (unknown origin) expressed in MDCK2 cells co-expressing BCRP (unknown origin) assessed as effect on pheophorbide A accumulation pre-incubated for 20 mins followed by pheophorbide A addition and measured after 120 mins by flow cytometric analysis). Conditions: not given.
T3 sequence (Q9UNQ0 whole entry): T2 sequence (Q9UNQ0 whole entry)
Format: cell-based
In short: as §2
CCCc1cc(N2CCN(CCOc3cccc4ccccc34)CC2)n2nc3nc(C)cc(C)c3c2n1 showed a pIC50 of 4.93. Work on Cc1cc(C)c2c(n1)sc1c(N3CCN(Cc4ccccc4Cl)CC3)ncnc12 yielded a pIC50 of 5.06. Work on Cc1nc2cc(NC(=O)C3CCCN(c4cc(-n5cccn5)ncn4)C3)ccc2s1 (stereo not drawn) yielded a pIC50 of 5.86. Work on O=C(c1ccc2c(c1)OCCO2)C1CCN(C(=O)c2ccc(-n3cccn3)cc2)CC1 yielded a pIC50 of 4.98. With O=C(CSc1nnc(-c2ccc(F)cc2)o1)N1CCN(Cc2ccc3c(c2)CCO3)CC1 the pIC50 was 4.84. For Fc1ccccc1N1CCN(Cc2csc(-c3ccc4c(c3)OCO4)n2)CC1, the pIC50 was 4.95. In the case of O=C(c1cc(-c2cccnc2)nc2ccccc12)N1CCN(Cc2cccs2)CC1, the pIC50 was 4.80. With C[C@@]1(C(=O)Nc2ccc(F)nc2)CCCN1c1nc(Nc2cc(C3CC3)n[nH]2)c2cccn2n1 [BMS-754807] the pIC50 was 4.99. In the case of N#Cc1ccc(CN2CCN(C(=O)c3cn(Cc4ccccc4)nc3-c3cccnc3)CC2)cc1, the pIC50 was 4.81.
